# Assay results: ChEMBL document CHEMBL1629663, “Postantibiotic effects of telavancin against 16 gram-positive organisms” (Antimicrob Agents Chemother, 2009)
# Columns and labels:
# Staphylococcus aureus [1] = test: Antimicrobial activity against vancomycin-susceptible-, methicillin-resistant Staphylococcus aureus 1306 assessed as time required to induce sub-MIC effect at 0.2 times MIC exposed for 2 hrs by plate counting method; assay type: functional
# Method in brief: (§1)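 Sub-MIC effect: cultures not preexposed to drug were diluted and handled as in the PA-SME procedure in Mueller-Hinton broth with final 0.2, 0.3 or 0.4× MIC, plus a drug-free control. Viable plate counts were taken every 2 h until McFarland 1 turbidity. Duration was derived from growth curves. Two experiments were run, each with a new inoculum.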
# Enterococcus faecalis [2] = test: Antimicrobial activity against Enterococcus faecalis ATCC 29212 assessed as post-antibiotic effect at 10 times MIC pre-exposed to Telavancin for 1 hr by plate counting method; assay type: functional
# Method in brief: (§2)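 Organisms were suspended in Mueller-Hinton broth from overnight blood agar colonies at about 5 × 10^6 CFU/ml. Cultures were exposed to telavancin at 10× MIC for 1 h at 35°C in a shaking water bath, then diluted 1:1,000 to remove the drug, with an untreated growth control. Viable counts were taken before exposure, at 0 h, then every 2 h until McFarland no. 1 turbidity. PAE = T − C, the time to a 1 log10 rise. Two experiments.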
# Staphylococcus aureus [3] = test: Antimicrobial activity against heterogenous vancomycin-intermediate-, methicillin-resistant Staphylococcus aureus 618 assessed as time required to induce sub-MIC effect at 0.2 times MIC exposed for 2 hrs by plate counting method; assay type: functional
# Method in brief: (§3)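 SME, viable plate count method: no prior drug exposure. About 5 × 10^6 CFU/ml in Mueller-Hinton broth at 35°C received 0.2, 0.3 or 0.4× MIC, alongside a drug-free tube. Counts were taken at the start, then every 2 h until McFarland no. 1 turbidity, as log10 CFU/ml against time. Two separate experiments, each with a new inoculum.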
# Staphylococcus aureus [4] = test: Antimicrobial activity against vancomycin-intermediate-, methicillin-resistant Staphylococcus aureus 1984 by microdilution method; assay type: functional
# Enterococcus faecalis [5] = test: Antimicrobial activity against Enterococcus faecalis ATCC 29212 assessed as time required to induce sub-MIC effect at 0.2 times MIC exposed for 2 hrs by plate counting method; assay type: functional
# Method in brief: (§4)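 Unexposed Mueller-Hinton broth cultures (about 5 × 10^6 CFU/ml, 35°C) were handled as in the PA-SME set but without the 10× MIC pre-exposure. They were diluted 1:1,000, then given telavancin at final 0.2, 0.3 or 0.4× MIC, with a drug-free control. Viable counts were taken every 2 h until McFarland no. 1 turbidity. Effect duration comes from log10 CFU/ml-time plots; two separate experiments with new inocula.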
# Staphylococcus aureus [6] = test: Antimicrobial activity against vancomycin-susceptible-, methicillin-resistant Staphylococcus aureus 1307 assessed as time required to induce sub-MIC effect at 0.4 times MIC exposed for 2 hrs by plate counting method; assay type: functional; method in brief: as §1
# Staphylococcus aureus [7] = test: Antimicrobial activity against vancomycin-susceptible-, methicillin-resistant Staphylococcus aureus 1130 assessed as time required to induce sub-MIC effect at 0.2 times MIC exposed for 2 hrs by plate counting method; assay type: functional; method in brief: as §1
# Streptococcus agalactiae [8] = test: Antimicrobial activity against Streptococcus agalactiae HMC 5 assessed as time required to induce sub-MIC effect at 0.2 times MIC exposed for 2 hrs by plate counting method; assay type: functional; method in brief: as §4
# Streptococcus pyogenes = test: Antimicrobial activity against Streptococcus pyogenes HMC 414 assessed as time required to induce sub-MIC effect at 0.2 times MIC exposed for 2 hrs by plate counting method; assay type: functional; method in brief: as §4
# Staphylococcus aureus [9] = test: Antimicrobial activity against heterogenous vancomycin-intermediate-, methicillin-resistant Staphylococcus aureus 873 assessed as time required to induce sub-MIC effect at 0.3 times MIC […] by plate counting method; assay type: functional; method in brief: as §3
# Staphylococcus aureus [10] = test: Antimicrobial activity against vancomycin-intermediate-, methicillin-resistant Staphylococcus aureus 770 assessed as time required to induce sub-MIC effect at 0.4 times MIC exposed for 2 hrs by plate counting method; assay type: functional; method in brief: as §1
# Staphylococcus aureus [11] = test: Antimicrobial activity against vancomycin-intermediate-, methicillin-resistant Staphylococcus aureus 770 assessed as time required to induce post antibiotic sub-MIC effect at 0.3 times MIC […] by plate counting method; assay type: functional
# Method in brief: (§5)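 PAE was first induced with 10× MIC for 1 h at 35°C (inoculum about 5 × 10^6 CFU/ml, Mueller-Hinton broth) and ended by 1:1,000 dilution. Cultures were then split and given 0.2, 0.3 or 0.4× MIC, with one tube left without drug. Viable counts were taken before exposure, after dilution, then every 2 h until McFarland no. 1 turbidity. Two separate experiments, each with a new inoculum.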
# Staphylococcus aureus [12] = test: Antimicrobial activity against vancomycin-intermediate-, methicillin-resistant Staphylococcus aureus 1287 assessed as time required to induce post antibiotic sub-MIC effect at 0.2 times MIC pre-exposed to Telavancin for 1 hr by plate counting method
# Staphylococcus aureus [13] = test: Antimicrobial activity against vancomycin-resistant-, methicillin-resistant Staphylococcus aureus 510 assessed as time required to induce sub-MIC effect at 0.3 times MIC exposed for 2 hrs by plate counting method; assay type: functional; method in brief: as §1
# Staphylococcus aureus [14] = test: Antimicrobial activity against vancomycin-intermediate-, methicillin-resistant Staphylococcus aureus 1287 by microdilution method; assay type: functional
# Enterococcus faecalis [15] = test: Antimicrobial activity against Enterococcus faecalis HMC 571 assessed as time required to induce post antibiotic sub-MIC effect at 0.2 times MIC pre-exposed to Telavancin […] by plate counting method; assay type: functional
# Method in brief: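 Mueller-Hinton broth cultures of about 5 × 10^6 CFU/ml were pre-exposed to telavancin at 10× MIC for 1 h at 35°C, then diluted 1:1,000. Telavancin was re-added to final 0.2, 0.3 or 0.4× MIC, alongside a drug-free tube. Viable counts were taken before exposure, after dilution, then every 2 h until McFarland no. 1 turbidity. Duration comes from log10 CFU/ml-versus-time plots; two separate experiments with fresh inocula.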
# Staphylococcus aureus [16] = test: Antimicrobial activity against vancomycin-susceptible-, methicillin-resistant Staphylococcus aureus 1130 assessed as time required to induce post antibiotic sub-MIC effect at 0.4 times MIC […] by plate counting method; assay type: functional
# Method in brief: (§6)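 After 1 h preexposure to 10× MIC at 35°C and 1:1,000 dilution, cultures were split, and drug was re-added to final 0.2, 0.3 or 0.4× MIC, with a drug-free tube. Viable counts were taken every 2 h until McFarland 1 turbidity. Duration was derived from log10 CFU/ml versus time curves. Two experiments were run, each with a new inoculum.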
# Staphylococcus aureus [17] = test: Antimicrobial activity against vancomycin-intermediate-, methicillin-resistant Staphylococcus aureus 1984 assessed as time required to induce post antibiotic sub-MIC effect at 0.4 times MIC […] by plate counting method; assay type: functional; method in brief: as §5
# Staphylococcus aureus [18] = test: Antimicrobial activity against vancomycin-intermediate-, methicillin-resistant Staphylococcus aureus 555 assessed as time required to induce sub-MIC effect at 0.2 times MIC […] by plate counting method; assay type: functional; method in brief: as §3
# Staphylococcus aureus [19] = test: Antimicrobial activity against vancomycin-susceptible-, methicillin-resistant Staphylococcus aureus 1307 by microdilution method; assay type: functional
# Streptococcus agalactiae [20] = test: Antimicrobial activity against Streptococcus agalactiae HMC 5 assessed as post-antibiotic effect at 10 times MIC pre-exposed to Telavancin for 1 hr by plate counting method; assay type: functional; method in brief: as §2
# Staphylococcus aureus [21] = test: Antimicrobial activity against vancomycin-susceptible-, methicillin-resistant Staphylococcus aureus 1307 assessed as time required to induce post antibiotic sub-MIC effect at 0.2 times MIC pre-exposed to Telavancin […] by plate counting method; assay type: functional; method in brief: as §6
# Staphylococcus aureus [22] = test: Antimicrobial activity against heterogenous vancomycin-intermediate-, methicillin-resistant Staphylococcus aureus 618 by microdilution method; assay type: functional
structure (smiles),measurement,setting,value
CCCCCCCCCCNCCN[C@@]1(C)C[C@H](O[C@H]2[C@H](Oc3c4cc5cc3Oc3ccc(cc3Cl)[C@@H](O)[C@@H](NC(=O)[C@@H](CC(C)C)NC)C(=O)N[C@@H](CC(N)=O)C(=O)N[C@H]5C(=O)N[C@H]3C(=O)N[C@H](C(=O)N[C@H](C(=O)O)c5cc(O)c(CNCP(=O)(O)O)c(O)c5-c5cc3ccc5O)[C@H](O)c3ccc(c(Cl)c3)O4)O[C@H](CO)[C@@H](O)[C@@H]2O)O[C@@H](C)[C@H]1O [TELAVANCIN],PAE,Staphylococcus aureus [1],0.7 h
same,PAE,Enterococcus faecalis [2],0.3 h
same,PAE,Staphylococcus aureus [3],0.3 h
same,MIC,Staphylococcus aureus [4],0.25 µg/mL
same,PAE,Enterococcus faecalis [5],0.7 h
same,PAE,Staphylococcus aureus [6],6.3 h
same,PAE,Staphylococcus aureus [7],0 h
same,PAE,Streptococcus agalactiae [8],0.2 h
same,PAE,Streptococcus pyogenes,0 h
same,PAE,Staphylococcus aureus [9],0.5 h
same,PAE,Staphylococcus aureus [10],0.8 h
same,PAE,Staphylococcus aureus [11],6.3 h
same,PAE,Staphylococcus aureus [12],5.1 h
same,PAE,Staphylococcus aureus [13],2.3 h
same,MIC,Staphylococcus aureus [14],0.5 µg/mL
same,PAE,Enterococcus faecalis [15],3.9 h
same,PAE,Staphylococcus aureus [16],> 10 h
same,PAE,Staphylococcus aureus [17],> 10 h
same,PAE,Staphylococcus aureus [18],0.3 h
same,MIC,Staphylococcus aureus [19],0.12 µg/mL
same,PAE,Streptococcus agalactiae [20],0.4 h
same,PAE,Staphylococcus aureus [21],6 h
same,MIC,Staphylococcus aureus [22],0.12 µg/mL
